Compounds with a hit are over-represented: about 4.2% of the library has one in this group of screens.
UPR CHOP act: activators of apoptotic arm of unfolded protein response (CHOP) | hit rate 0.34% among 330,000 | activation, % at 10 µM | AID 449763 | CHO-CHOP luciferase reporter, UPR activation, luminescence; percent of tunicamycin response over DMSO baseline;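 active = at 10 µM dose, activation of 40% or more, normalized to positive control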;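 also: 100% = tunicamycin at 10 µg/mL and 0% = DMSO alone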
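System: CHO-CHOP luciferase reporter cell line | Buffer or medium: F12 medium containing 10% fetal bovine serum | Doses: One dose, 10 µM in 0.5% DMSO | Times: 6 h compound exposure at 37 °C after overnight seeding | Signal: Luciferase luminescence | Read-out: % activation vs tunicamycin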
CHOP inhibitor: blocks CHOP induction under ER stress; AID 2732; inhibition, % at 10 µM; CHO-K1 CHOP-promoter luciferase, tunicamycin-induced, 15-18 h; hit rate 3.8% among 220,000;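 active = compounds that reduced the stress-induced luciferase reporter signal by more than about 70% of percent inhibition, limit read from the data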;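 also: 0% = tunicamycin plus vehicle and 100% = wells without tunicamycin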
Hep lipid drop: modulators of hepatic lipid droplet formation. AML12 mouse hepatocytes, oleate lipid droplets, BODIPY imaging. inhibition, % at 6.5 µM. hit rate 0.4% among 240,000. AID 1656;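 active = lipid droplet intensity inhibited by at least 50%, with more than 500 cells counted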
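Technique: fluorescence imaging, 20x objective, two fields per well / Assay system: AML12 hepatocytes (mouse) / Measure: % inhibition of lipid droplet signal / Doses: 6.5 µM single-point dosing / Incubation: overnight exposure / Reagent: 100 µM oleic acid challenge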
ANO1 activ: activates or potentiates the mouse TMEM16A chloride channel | Q8BHY3 | HEK293 TMEM16A/YFP-H148Q/I152L, iodide quench fluorescence; hits give low values | B-score at 10 µM | hit rate 0.3% among 340,000 | AID 623877;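 active = fluorescence-ratio B-score plate-corrected deviation score at least 3 library SD below zero, with starting fluorescence score within 5 deviations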;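 also: channel opened by trigger with iodide after compound preincubation; score built on the fluorescence ratio of max minus min over baseline; more negative score means more quench and so TMEM16A activation or potentiation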
UPR XBP1 act: activators of adaptive arm of unfolded protein response (XBP1) | AID 463104 | CHO-XBP1 luciferase reporter, IRE1-XBP1 UPR activation, luminescence; percent of tunicamycin response, DMSO as zero | hit rate 0.33% among 330,000 | activation, % at 20 µM;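 active = versus positive control, 20 µM dose yields 30% or more activation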;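 also: 100% = tunicamycin at 10 µg/mL and 0% = DMSO only wells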
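Signal: luciferase luminescence; Assay system: CHO-XBP1 luciferase reporter cells; Amount: one thousand reporter cells per well; Dosing: 20 µM single concentration, DMSO 1%; Benchmarks: high control tunicamycin 10 µg/mL final, low control DMSO vehicle only; Schedule: 6 h compound exposure at 37 °C, 5% CO2; Evaluation: percent activation relative to tunicamycin reference.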
ANO1 block: blocks the mouse calcium-activated chloride channel TMEM16A; Q8BHY3; HEK293 TMEM16A/YFP iodide influx fluorescence, ionomycin; hit rate 1.2% among 310,000; normalized B-score (activity score, 25-100; higher = stronger inhibition) at 10 µM; AID 588511;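 active = ratio plate-corrected score three or more library SD toward inhibition, starting fluorescence score within five deviations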;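 also: score derived from kinetic fluorescence span divided by baseline fluorescence per well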
Lipid drop inh: confirmation of inhibitors of hepatic lipid droplet formation; shares compounds with Hep lipid drop; AML12 mouse hepatocytes, BODIPY lipid droplet imaging; droplets induced with 100 µM oleic acid; inhibition, % at 5.2 µM; hit rate 65% among 870;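 active = inhibition of lipid droplet metric at least 50%, with more than 300 cells in each of four replicates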;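 also: plate controls were DMSO with oleic acid for no effect and 5 µM Triacsin-C for full effect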
AML12 cytotox: AML12 hepatocyte cytotoxicity (counter-screen) | shares compounds with Hep lipid drop | AML12 mouse hepatocytes, DAPI nuclear morphology cytotoxicity imaging; hits give high values; cells fed 100 µM oleate overnight | z-score at 5 µM | hit rate 3% among 870 | AID 463200; in the data active = z-score above about 6.3;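 also: compound exposure lasted overnight at 37 °C before fixation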
AML12 tox ATP: confirmation of cytotoxicity in AML12 mouse hepatocytes; AID 463219; shares compounds with Hep lipid drop; cytotoxicity, % at 50 µM; 530 tested, under 10 active; AML12 mouse hepatocyte viability, ATP luminescence; cells loaded with 100 µM oleic acid;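 active = cytotoxicity above 50% in each of four replicates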;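 also: compound exposure lasted overnight at 37 °C before the ATP read; 0% = DMSO-treated cells and 100% = wells with no cells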
* = called active by the depositor.

How did Cc1ccc(C2(C)NC(=O)N(CC(=O)NCCN3C(=O)S/C(=C\c4cccnc4)C3=O)C2=O)cc1 (stereo not given) do in these assays?
ANO1 activ: inactive

Results for CCCN(CCC)S(=O)(=O)c1ccc(NC(=O)COc2ccccc2)cc1 ?
UPR CHOP act: -2.4; CHOP inhibitor: 37.9; Hep lipid drop: 0.1; ANO1 activ: inactive; UPR XBP1 act: -1.7; ANO1 block: inactive

How did Cc1cc(C)c(S(=O)(=O)Nc2ccc(O)cc2)c(C)c1 do in these assays?
UPR CHOP act: -1.4; CHOP inhibitor: 38.7; ANO1 activ: inactive; UPR XBP1 act: 0.4; ANO1 block: inactive

Results for CCC(C)(C)NC(=O)C(c1ccc(OC)cc1)N(Cc1cccs1)C(=O)CCC(=O)Nc1cc(C)on1 (stereo not given) ?
UPR CHOP act: -1.0; CHOP inhibitor: 44.0; Hep lipid drop: 77.7*; ANO1 activ: inactive; UPR XBP1 act: -0.3; ANO1 block: inactive; Lipid drop inh: 102.3*; AML12 cytotox: 0.512; AML12 tox ATP: 12.0

What do the screens show for `Fc1ccc(-c2cnn3c(-c4cccs4)ccnc23)cc1`?
CHOP inhibitor: 18.9; Hep lipid drop: 62.7*; ANO1 activ: inactive; Lipid drop inh: 79.4*; AML12 cytotox: -0.157

How did CCOc1ccc(CCNC(=O)CS(=O)Cc2nc(-c3ccc(OC)c(OC)c3)oc2C)cc1OCC (stereo not given) do in these assays?
UPR CHOP act: -2.0; Hep lipid drop: 57.8*; ANO1 activ: inactive; UPR XBP1 act: -0.7; ANO1 block: inactive; Lipid drop inh: 73.6*; AML12 cytotox: -0.341; AML12 tox ATP: 17.2

Results for COc1ccc(C2=NN(C(=O)CCC(=O)O)C(c3ccccc3F)C2)cc1 (stereo not given) ?
UPR CHOP act: 2.5; ANO1 activ: inactive; UPR XBP1 act: 0.9; ANO1 block: inactive

How did Cc1ccc(S(=O)(=O)N2CCN(C(=O)Cn3nc(C)c([N+](=O)[O-])c3C)CC2)cc1 do in these assays?
UPR CHOP act: -1.7; ANO1 activ: inactive; UPR XBP1 act: -5.5

How did COc1ccc(F)cc1Cn1nc(C(=O)O)c2ccccc2c1=O do in these assays?
UPR CHOP act: -0.6; Hep lipid drop: 21.2; ANO1 activ: inactive; UPR XBP1 act: 1.8; ANO1 block: inactive

Results for O=C(CN1CCN(S(=O)(=O)c2cccc(F)c2)CC1)Nc1ccnn1C1CCCC1 ?
UPR CHOP act: 0.7; ANO1 activ: inactive; UPR XBP1 act: -0.9

How did CC(C)(C)C(=O)/C=c1\[nH]c(=O)/c(=C\c2ccc(F)cc2)s1 do in these assays?
UPR CHOP act: 2.6; CHOP inhibitor: 81.3*; Hep lipid drop: 67.0*; ANO1 activ: inactive; UPR XBP1 act: -1.8; ANO1 block: inactive; Lipid drop inh: 98.4*; AML12 cytotox: 0.889; AML12 tox ATP: 5.6

How did COCCNC(=O)c1noc2c1CCc1cc(OC)ccc1-2 do in these assays?
UPR CHOP act: -0.3; CHOP inhibitor: -26.2; Hep lipid drop: -14.6; ANO1 activ: inactive; UPR XBP1 act: -1.6; ANO1 block: inactive

How did CCN1CCN(c2c(/C=C3\SC(=S)N(Cc4ccco4)C3=O)c(C)c(C#N)c(=O)n2C)CC1 do in these assays?
UPR CHOP act: 3.2; CHOP inhibitor: -15.6; Hep lipid drop: 64.9*; ANO1 activ: inactive; UPR XBP1 act: -2.7; ANO1 block: inactive; Lipid drop inh: 9.0; AML12 cytotox: -0.444

What do the screens show for `COC(C[C@@H](O)C[C@@H](O)COCc1ccccc1)OC`?
UPR CHOP act: -2.4; CHOP inhibitor: -11.7; Hep lipid drop: 113.0*; ANO1 activ: inactive; UPR XBP1 act: -1.9; Lipid drop inh: 1.1; AML12 cytotox: 0.343

Results for COc1ccc(CC(=O)Nc2oc(-c3ccccc3)c(-c3ccccc3)c2C#N)cc1OC ?
UPR CHOP act: -3.0; CHOP inhibitor: 21.4; Hep lipid drop: 97.0*; ANO1 activ: inactive; UPR XBP1 act: -2.4; ANO1 block: inactive; Lipid drop inh: 109.6*; AML12 cytotox: -0.0151; AML12 tox ATP: 3.2

What do the screens show for `Cc1ccc(C(C(=O)NC2CCCC2)N(Cc2ccccc2)C(=O)c2csnn2)o1` (stereo not given)?
UPR CHOP act: -2.5; Hep lipid drop: -1.7; ANO1 activ: inactive; UPR XBP1 act: -3.0; ANO1 block: inactive

Results for C#Cc1cccc(N2C(=O)C3C4C=CC(C3C2=O)C2C(=O)N(c3cccc(C#C)c3)C(=O)C42)c1 (stereo not given) ?
ANO1 activ: inactive

How did CCn1c(=O)c2cc(C(=O)NCCC(C)C)sc2c2ccccc21 do in these assays?
UPR CHOP act: 3.0; Hep lipid drop: 54.0*; ANO1 activ: inactive; UPR XBP1 act: 12.8; ANO1 block: inactive; Lipid drop inh: 91.6*; AML12 cytotox: -0.4; AML12 tox ATP: -1.9

What do the screens show for `Cc1ccc(-n2cccc2/C=C2/NC(=O)N(CC(=O)Nc3cccc(C)c3)C2=O)cc1`?
UPR CHOP act: 5.1; CHOP inhibitor: 51.8; Hep lipid drop: 89.9*; ANO1 activ: inactive; UPR XBP1 act: -1.4; ANO1 block: inactive; Lipid drop inh: 109.8*; AML12 cytotox: 0.0113; AML12 tox ATP: 11.5

What do the screens show for `CCOc1ccc(C(=O)OCC(=O)Nc2ccc(SC(F)F)cc2)cc1OCC`?
UPR CHOP act: -0.7; CHOP inhibitor: 31.4; Hep lipid drop: 50.6*; ANO1 activ: inactive; UPR XBP1 act: -0.5; ANO1 block: inactive; Lipid drop inh: 71.9*; AML12 cytotox: -0.598

How did CCOc1ccc(CCNC(=O)Cn2ncn3nc(-c4ccc(OC)cc4)cc3c2=O)cc1OCC do in these assays?
UPR CHOP act: 0.4; Hep lipid drop: 85.0*; ANO1 activ: inactive; UPR XBP1 act: -4.0; ANO1 block: inactive; Lipid drop inh: 101.2*; AML12 cytotox: 0.454; AML12 tox ATP: 3.8
